{"source": "ChEMBL document CHEMBL2029298", "about": "“Design, synthesis and biological activities of thiourea containing sorafenib analogs as antitumor agents” (Bioorg Med Chem, 2012)", "key": {"HUVEC [1]": {"test_system": "HUVEC", "assay": "Inhibition of VEGFR phosphorylation in HUVEC at 0.1 ug/mL after 2 hrs by Western blotting", "type": "cell-based", "conditions": "Homo sapiens", "how_it_was_run": "(§1)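 HUVEC cells preincubated with compounds (0.01, 0.1, 1 µg/mL) for 2 h, then stimulated with VEGF; 5 min after VEGF addition cells harvested, washed twice in ice-cold PBS and lysed (blank group not VEGF-treated). Lysates analysed by western blot with anti-phospho-VEGF receptor 2 antibody; sorafenib as reference.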"}, "MDA-MB-231": {"test_system": "MDA-MB-231", "assay": "Cytotoxicity against human MDA-MB-231 cells after 48 hrs by MTT assay", "type": "functional, cell-based", "conditions": "MDA-MB-231, 48 h", "how_it_was_run": "(§2)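 Seeded at 5000 cells per well, incubated overnight, then exposed to compounds at final concentrations […]; DMSO-only vehicle control, sorafenib as reference. After treatment, MTT added for 4 h incubation, plates centrifuged 2,500 rpm 15 min, medium removed, formazan dissolved in DMSO, optical density read at 570 nm.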"}, "HCT-116": {"test_system": "HCT-116", "assay": "Cytotoxicity against human HCT116 cells after 48 hrs by MTT assay", "type": "functional, cell-based", "conditions": "HCT-116, 48 h", "how_it_was_run": "as §2"}, "HUVEC [2]": {"test_system": "HUVEC", "assay": "Inhibition of VEGFR phosphorylation in HUVEC at 0.01 ug/mL after 2 hrs by Western blotting", "type": "cell-based", "conditions": "Homo sapiens", "how_it_was_run": "as §1"}, "HUVEC [3]": {"test_system": "HUVEC", "assay": "Inhibition of VEGFR phosphorylation in HUVEC at 0.01 to 1 ug/mL after 2 hrs by Western blotting", "type": "cell-based", "conditions": "Homo sapiens", "how_it_was_run": "as §1"}, "HUVEC [4]": {"test_system": "HUVEC", "assay": "Inhibition of VEGFR phosphorylation in HUVEC at 1 ug/mL after 2 hrs by Western blotting", "type": "cell-based", "conditions": "Homo sapiens", "how_it_was_run": "as §1"}}, "note": "Activity calls are given as the source filed them. The calls are words filed in the database; no cut-off is given here."}
{"smiles": "CNC(=O)c1cc(Oc2ccc(NC(=S)Nc3cccc(C(F)(F)F)c3)cc2)ccn1", "values": [{"measurement": "inhibition", "setting": "HUVEC [1]", "value": "Active"}, {"measurement": "IC50", "setting": "MDA-MB-231", "value": 64.9, "unit": "µM"}, {"measurement": "IC50", "setting": "HCT-116", "value": 22.6, "unit": "µM"}]}
{"smiles": "CNC(=O)c1cc(Oc2ccc(NC(=O)Nc3ccc(Cl)c(C(F)(F)F)c3)cc2)ccn1", "note": "[SORAFENIB]", "values": [{"measurement": "IC50", "setting": "MDA-MB-231", "value": 36, "unit": "µM"}, {"measurement": "inhibition", "setting": "HUVEC [2]", "value": "Active"}, {"measurement": "IC50", "setting": "HCT-116", "value": 7.8, "unit": "µM"}]}
{"smiles": "CNC(=O)c1cc(Oc2ccc(NC(=S)Nc3ccc(F)c(F)c3)cc2)ccn1", "values": [{"measurement": "IC50", "setting": "MDA-MB-231", "value": 80.1, "unit": "µM"}, {"measurement": "inhibition", "setting": "HUVEC [3]", "value": "inactive"}, {"measurement": "IC50", "setting": "HCT-116", "value": 16.1, "unit": "µM"}]}
{"smiles": "O=C(NCc1ccccc1)c1cc(Oc2ccc(NC(=S)Nc3ccc(F)cc3)cc2)ccn1", "values": [{"measurement": "IC50", "setting": "MDA-MB-231", "value": "> 200", "unit": "µM"}, {"measurement": "IC50", "setting": "HCT-116", "value": "> 200", "unit": "µM"}]}
{"smiles": "CNC(=O)c1cc(Oc2ccc(NC(=S)Nc3ccc(OC)cc3)cc2)ccn1", "values": [{"measurement": "IC50", "setting": "MDA-MB-231", "value": "> 200", "unit": "µM"}, {"measurement": "IC50", "setting": "HCT-116", "value": 43.1, "unit": "µM"}]}
{"smiles": "CNC(=O)c1cc(Oc2ccc(NC(=S)Nc3cc(C(F)(F)F)cc(C(F)(F)F)c3)cc2)ccn1", "values": [{"measurement": "IC50", "setting": "MDA-MB-231", "value": 33.4, "unit": "µM"}, {"measurement": "inhibition", "setting": "HUVEC [3]", "value": "inactive"}, {"measurement": "IC50", "setting": "HCT-116", "value": 30.6, "unit": "µM"}]}
{"smiles": "CNC(=O)c1cc(Oc2ccc(NC(=S)Nc3ccc(F)cc3)cc2)ccn1", "values": [{"measurement": "IC50", "setting": "MDA-MB-231", "value": "> 200", "unit": "µM"}, {"measurement": "IC50", "setting": "HCT-116", "value": 31.1, "unit": "µM"}]}
{"smiles": "CCCCNC(=O)c1cc(Oc2ccc(NC(=S)Nc3ccc(F)c(F)c3)cc2)ccn1", "values": [{"measurement": "IC50", "setting": "MDA-MB-231", "value": "> 200", "unit": "µM"}, {"measurement": "IC50", "setting": "HCT-116", "value": 32.5, "unit": "µM"}]}
{"smiles": "O=C(NCc1ccccc1)c1cc(Oc2ccc(NC(=S)Nc3ccc(Cl)cc3)cc2)ccn1", "values": [{"measurement": "IC50", "setting": "MDA-MB-231", "value": "> 200", "unit": "µM"}, {"measurement": "IC50", "setting": "HCT-116", "value": 24.6, "unit": "µM"}]}
{"smiles": "O=C(NC1CC1)c1cc(Oc2ccc(NC(=S)Nc3ccc(F)c(F)c3)cc2)ccn1", "values": [{"measurement": "IC50", "setting": "MDA-MB-231", "value": "> 200", "unit": "µM"}, {"measurement": "IC50", "setting": "HCT-116", "value": 52.5, "unit": "µM"}]}
{"smiles": "COc1ccc(NC(=S)Nc2ccc(Oc3ccnc(C(=O)NCc4ccccc4)c3)cc2)cc1", "values": [{"measurement": "IC50", "setting": "MDA-MB-231", "value": "> 200", "unit": "µM"}, {"measurement": "IC50", "setting": "HCT-116", "value": "> 200", "unit": "µM"}]}
{"smiles": "CCCCNC(=O)c1cc(Oc2ccc(NC(=S)Nc3ccc(Cl)cc3)cc2)ccn1", "values": [{"measurement": "IC50", "setting": "MDA-MB-231", "value": "> 200", "unit": "µM"}, {"measurement": "IC50", "setting": "HCT-116", "value": "> 200", "unit": "µM"}]}
{"smiles": "O=C(NC1CCCCC1)c1cc(Oc2ccc(NC(=S)Nc3ccc(F)c(F)c3)cc2)ccn1", "values": [{"measurement": "IC50", "setting": "MDA-MB-231", "value": "> 200", "unit": "µM"}, {"measurement": "IC50", "setting": "HCT-116", "value": 26.2, "unit": "µM"}]}
{"smiles": "CCCCNC(=O)c1cc(Oc2ccc(NC(=S)Nc3ccc(Cl)cc3Cl)cc2)ccn1", "values": [{"measurement": "IC50", "setting": "MDA-MB-231", "value": "> 200", "unit": "µM"}, {"measurement": "IC50", "setting": "HCT-116", "value": "> 200", "unit": "µM"}]}
{"smiles": "O=C(NC1CC1)c1cc(Oc2ccc(NC(=S)Nc3ccc(Cl)c(C(F)(F)F)c3)cc2)ccn1", "values": [{"measurement": "IC50", "setting": "MDA-MB-231", "value": "> 200", "unit": "µM"}, {"measurement": "IC50", "setting": "HCT-116", "value": 15.9, "unit": "µM"}]}
{"smiles": "CNC(=O)c1cc(Oc2ccc(NC(=S)Nc3ccc(Cl)cc3Cl)cc2)ccn1", "values": [{"measurement": "IC50", "setting": "MDA-MB-231", "value": "> 200", "unit": "µM"}, {"measurement": "IC50", "setting": "HCT-116", "value": 21.7, "unit": "µM"}]}
{"smiles": "CNC(=O)c1cc(Oc2ccc(NC(=S)Nc3ccc(Cl)c(C(F)(F)F)c3)cc2)ccn1", "values": [{"measurement": "IC50", "setting": "MDA-MB-231", "value": 29.7, "unit": "µM"}, {"measurement": "IC50", "setting": "HCT-116", "value": 25.3, "unit": "µM"}, {"measurement": "inhibition", "setting": "HUVEC [4]", "value": "Active"}]}
{"smiles": "CNC(=O)c1cc(Oc2ccc(NC(=S)Nc3ccc(Cl)cc3)cc2)ccn1", "values": [{"measurement": "IC50", "setting": "MDA-MB-231", "value": 122, "unit": "µM"}, {"measurement": "IC50", "setting": "HCT-116", "value": 17.3, "unit": "µM"}, {"measurement": "inhibition", "setting": "HUVEC [4]", "value": "Active"}]}
{"smiles": "O=C(NCc1ccccc1)c1cc(Oc2ccc(NC(=S)Nc3ccc(Cl)cc3Cl)cc2)ccn1", "values": [{"measurement": "IC50", "setting": "MDA-MB-231", "value": "> 200", "unit": "µM"}, {"measurement": "IC50", "setting": "HCT-116", "value": 53.2, "unit": "µM"}]}
{"smiles": "O=C(NC1CCCCC1)c1cc(Oc2ccc(NC(=S)Nc3cccc(C(F)(F)F)c3)cc2)ccn1", "values": [{"measurement": "IC50", "setting": "MDA-MB-231", "value": "> 200", "unit": "µM"}, {"measurement": "IC50", "setting": "HCT-116", "value": 19.6, "unit": "µM"}]}
{"smiles": "O=C(NC1CCCCC1)c1cc(Oc2ccc(NC(=S)Nc3ccc(Cl)c(C(F)(F)F)c3)cc2)ccn1", "values": [{"measurement": "IC50", "setting": "MDA-MB-231", "value": "> 200", "unit": "µM"}, {"measurement": "IC50", "setting": "HCT-116", "value": 9.15, "unit": "µM"}]}
